A short description of series [1]: Cytotoxicity against human HeLaM cells by MTT assay. It counts as functional, M-HeLa.
The test system of series [2] is Respiratory syncytial virus. Description: Inhibition of RSV by MTT assay. It counts as functional, organism-based. Particulars: human respiratory syncytial virus. In a few lines: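 HeLaM epithelial-like cells infected with RSV with or without a range of compound concentrations; viability read by MTT after 1 week incubation. OD measured spectrophotometrically and pEC50 derived. Virus, cell and cytotoxicity controls on every plate, reference compounds in every test; runs failing control criteria rejected.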

Series [3] in a line: Half life in Sprague-Dawley rat lung. The series is classed as ADME, organism-based.

On to `Cc1cc(C)cc(NCc2ccc3nc(NCC(O)CO)n(Cc4nc(C)ccc4O)c3c2)c1` (configuration not stated), for which the pCC50 in series [1] worked out at 4.3. The EC50 in series [2] was 31.6 nM.

With `Cc1cc(C)cc(NCc2ccc3nc(NC4CCN(C)CC4)n(Cc4nc(C)ccc4O)c3c2)c1`, the pCC50 in series [1] is reported as 4.3. Also, the concentration for a half-maximal effect (EC50) in series [2] is 2.51 nM.

Regarding `Cc1cccc(C(=O)Nc2ccc3nc(NC4CCN(C)CC4)n(Cc4nc(C)ccc4O)c3c2)c1`, the pCC50 in series [1] worked out at 4.3. The EC50 in series [2] is 63.1 nM.

`Cc1ccc(O)c(Cn2c(NC3CCN(C)CC3)nc3ccc(CNc4ccccc4)cc32)n1` yielded a pCC50 in series [1] of 4.5. This compound also showed an EC50 in series [2] of 15.8 nM.

As for `Cc1cccc(NCc2ccc3nc(NC4CCN(C)CC4)n(Cc4nc(C)ccc4O)c3c2)c1`, the pCC50 in series [1] was 4.7. This compound also had an EC50 in series [2] of 5.01 nM.

`Cc1ccc(O)c(Cn2c(NCCCN3CCOCC3)nc3ccc(CN(CCO)c4ccccc4)cc32)n1` showed a pCC50 in series [1] of 4.3. Besides, in series [2], the response was half-maximal at 3.16 nM (EC50).

`Cc1cc(C)cc(N(CCO)Cc2ccc3nc(NC4CCN(C)CC4)n(Cc4nc(C)ccc4O)c3c2)c1` gave a pCC50 in series [1] of 4.4. The compound further had an EC50 in series [2] of 0.398 nM.

With `Cc1cc(C)cc(N(CCO)Cc2ccc3nc(NCCCN4CCOCC4)n(Cc4nc(C)ccc4O)c3c2)c1`, the pCC50 in series [1] was found to be 4.4. The half-life in series [3] is 19.6 h. Besides, it took 0.501 nM to reach a half-maximal effect in series [2] (EC50).

In series [1], `Cc1cccc(NCc2ccc3nc(NC4CCN(CCO)CC4)n(Cc4nc(C)ccc4O)c3c2)c1` had a pCC50 of 4.4. Also, the half-life in series [3] is 67.7 h. Further, it took 1.58 nM to reach a half-maximal effect in series [2] (EC50).

With `Cc1cccc(N(CCO)Cc2ccc3nc(NCCCN4CCOCC4)n(Cc4nc(C)ccc4O)c3c2)c1`, the pCC50 in series [1] amounted to 5. This compound showed an EC50 in series [2] of 0.501 nM.

For `Cc1ccc(O)c(Cn2c(NCCCN3CCOCC3)nc3ccc(CNc4ccccc4CCCO)cc32)n1`, the pCC50 in series [1] worked out at 4.9. In series [2], this compound had an EC50 of 0.251 nM.

As to `Cc1cccc(/C=C/c2ccc3nc(NC4CCN(C)CC4)n(Cc4nc(C)ccc4O)c3c2)c1`, the pCC50 in series [1] is 5.6. For the same compound, the response in series [2] was half-maximal at 501 nM (EC50).

With `Cc1cccc(CCc2ccc3nc(NC4CCN(CCN)CC4)n(Cc4nc(C)ccc4O)c3c2)c1`, in series [1], the pCC50 turned out to be 4.9. The same compound gave an EC50 in series [2] of 1 nM.

`Cc1ccc(O)c(Cn2c(NC3CCN(CC(N)C(C)C)CC3)nc3c(C)ccnc32)n1` (configuration not stated) returned a pCC50 in series [1] of 4.3. In series [2], this compound showed an EC50 of 0.1 nM.

Turning to `CCCCNc1nc2ccc(CNc3cc(C)cc(C)c3)cc2n1Cc1nc(C)ccc1O`, the pCC50 in series [1] was determined as 5.1. This compound also had an EC50 in series [2] of more than 100000 nM.

The values above are taken from ChEMBL document CHEMBL1142321, “Selection of a respiratory syncytial virus fusion inhibitor clinical candidate. 2. Discovery of a morpholinopropylaminobenzimidazole derivative (TMC353121)” (J Med Chem, 2008).
